Reference: ChEMBL document CHEMBL3526048, “In vitro metabolism of rivoglitazone, a novel peroxisome proliferator-activated receptor γ agonist, in rat, monkey, and human liver microsomes and freshly isolated hepatocytes” (Drug Metab Dispos, 2011)

Key:
[1] = tested on: Liver microsome; assay: Drug metabolism in Sprague-Dawley rat liver microsomes assessed as formation of 5-hydroxy-5-(4-((6-methoxy-1-methyl-1H-benzo[d]imidazol-2-yl)methoxy)benzyl)thiazolidine-2,4-dione at 20 uM after 2 hrs by radio-HPLC/LC-MS/MS analysis in presence of NADPH-generating system and NADPH-generating system/SAM; assay type: ADME
[2] = biological target: Cytochrome P450 3A5 (Homo sapiens, UniProt P20815); assay: Activity of human CYP3A5 expressed in microsomes isolated from baculovirus infected insect cell assessed as enzyme-mediated 5-hydroxy-5-(4-((6-methoxy-1-methyl-1H-benzo[d]imidazol-2-yl)methoxy)benzyl)thiazolidine-2,4-dione formation at 20 uM after 2 hrs by radio-HPLC/LC-MS/MS analysis in presence of NADPH-generating system and NADPH-generating system/SAM; assay type: ADME
Chain of Cytochrome P450 3A5 (P20815 whole entry): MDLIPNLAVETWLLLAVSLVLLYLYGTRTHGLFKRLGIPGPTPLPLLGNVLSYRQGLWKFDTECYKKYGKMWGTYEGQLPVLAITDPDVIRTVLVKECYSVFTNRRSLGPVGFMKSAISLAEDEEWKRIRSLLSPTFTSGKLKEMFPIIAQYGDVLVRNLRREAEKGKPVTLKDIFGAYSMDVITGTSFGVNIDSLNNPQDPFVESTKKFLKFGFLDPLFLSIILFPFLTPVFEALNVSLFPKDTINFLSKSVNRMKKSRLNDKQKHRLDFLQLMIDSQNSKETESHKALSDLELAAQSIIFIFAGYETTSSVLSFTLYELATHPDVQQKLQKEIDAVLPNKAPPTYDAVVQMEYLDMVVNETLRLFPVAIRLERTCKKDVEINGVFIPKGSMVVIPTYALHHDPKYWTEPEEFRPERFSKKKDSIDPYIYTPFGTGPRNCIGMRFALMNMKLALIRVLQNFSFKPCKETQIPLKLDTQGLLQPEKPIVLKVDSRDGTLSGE
In short: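 cDNA-expressed human CYP3A5 in baculovirus-insect-cell microsomes (1 mg/ml protein) was incubated with [¹⁴C]rivoglitazone (20 μM) in 50 mM potassium phosphate (pH 7.4) or 100 mM Tris-HCl (pH 7.5). NADPH-generating system: 2 mM NADP⁺, 20 mM glucose 6-phosphate, 2 units/ml G6PDH, 10 mM MgCl₂. Incubation ran 2 h at 37°C with shaking; insect-cell control supersomes served as control. Acetonitrile stop, supernatant concentrated, then radio-HPLC, LC-MS and LC-MS/MS.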

[3] = biological target: T1, UDP-glucuronosyltransferase 1A3 (Homo sapiens, UniProt P35503); assay: Activity of human UGT1A3 expressed in microsomes isolated from baculovirus infected insect cell assessed as enzyme-mediated 3-(4-((6-methoxy-1-methyl-1H-benzo[d]imidazol-2-yl)methoxy)phenyl)-2-(methylsulfinyl)propanamide formation at 20 uM after 4 hrs by radio-HPLC/LC-MS/MS analysis in presence of NADPH-generating system/SAM; assay type: ADME
T1 sequence (P35503 whole entry): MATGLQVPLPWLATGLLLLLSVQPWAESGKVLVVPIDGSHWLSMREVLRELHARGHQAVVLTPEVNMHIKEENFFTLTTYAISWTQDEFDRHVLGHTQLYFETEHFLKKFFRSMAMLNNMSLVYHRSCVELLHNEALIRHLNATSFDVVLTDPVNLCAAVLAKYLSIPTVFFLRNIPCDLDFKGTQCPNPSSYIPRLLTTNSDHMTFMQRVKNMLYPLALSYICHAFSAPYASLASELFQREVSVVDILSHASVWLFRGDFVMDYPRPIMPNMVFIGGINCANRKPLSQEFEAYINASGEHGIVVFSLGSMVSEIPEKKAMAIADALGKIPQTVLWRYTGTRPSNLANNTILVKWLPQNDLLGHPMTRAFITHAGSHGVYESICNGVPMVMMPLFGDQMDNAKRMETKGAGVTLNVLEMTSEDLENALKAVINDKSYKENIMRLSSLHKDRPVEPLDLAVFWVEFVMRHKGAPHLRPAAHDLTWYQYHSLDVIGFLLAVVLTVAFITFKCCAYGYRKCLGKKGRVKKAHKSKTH

[4] = Drug metabolism in rat hepatocytes assessed as formation of (2S,3S,4S,5R,6R)-6-((1-carboxy-2-(4-((6-methoxy-1-methyl-1H-benzo[d]imidazol-2-yl)methoxy)phenyl)ethylthio)carbonylamino)-3,4,5-trihydroxytetrahydro-2H-pyran-2-carboxylic acid at 30 uM after 3 hrs by radio-HPLC/LC-MS/MS analysis in presence of UDPGA and UDPGA/SAM; assay type: ADME, cell-based, Hepatocyte
[5] = tested on: Liver microsome; assay: Drug metabolism in Sprague-Dawley rat liver microsomes assessed as formation of 5-(4-((6-hydroxy-1-methyl-1H-benzo[d]imidazol-2-yl)methoxy)benzyl)thiazolidine-2,4-dione at 20 uM after 2 hrs by radio-HPLC/LC-MS/MS analysis in presence of NADPH-generating system and NADPH-generating system/SAM; assay type: ADME
[6] = biological target: Cytochrome P450 2C9 (Homo sapiens, UniProt P11712); assay: Activity of human CYP2C9 expressed in microsomes isolated from baculovirus infected insect cell assessed as enzyme-mediated 2-mercapto-3-(4-((6-methoxy-1-methyl-1H-benzo[d]imidazol-2-yl)methoxy)phenyl)propanamide formation at 20 uM after 2 hrs by radio-HPLC/LC-MS/MS analysis in presence of NADPH-generating system and NADPH-generating system/SAM; assay type: ADME
Chain of Cytochrome P450 2C9 (P11712 whole entry): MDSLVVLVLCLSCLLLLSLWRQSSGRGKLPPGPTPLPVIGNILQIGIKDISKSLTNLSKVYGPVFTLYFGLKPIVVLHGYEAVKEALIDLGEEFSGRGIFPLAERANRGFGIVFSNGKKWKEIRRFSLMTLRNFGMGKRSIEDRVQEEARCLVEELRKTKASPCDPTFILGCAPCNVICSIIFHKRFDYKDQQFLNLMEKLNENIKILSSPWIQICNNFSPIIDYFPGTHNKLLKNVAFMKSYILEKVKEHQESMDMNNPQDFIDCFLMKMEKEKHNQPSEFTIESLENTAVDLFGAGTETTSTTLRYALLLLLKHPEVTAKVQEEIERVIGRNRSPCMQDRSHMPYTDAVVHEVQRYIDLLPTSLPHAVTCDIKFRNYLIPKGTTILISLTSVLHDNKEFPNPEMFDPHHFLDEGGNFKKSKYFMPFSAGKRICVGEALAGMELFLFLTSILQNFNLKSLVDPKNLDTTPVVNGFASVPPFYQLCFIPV

[7] = Drug metabolism in po dosed monkey bile assessed as formation of 5-(4-((6-methoxy-1H-benzo[d]imidazol-2-yl)methoxy)benzyl)thiazolidine-2,4-dione; assay type: ADME, organism-based, Macaca mulatta; conditions: rhesus monkey, in vivo
[8] = tested on: Liver microsome; assay: Drug metabolism in Sprague-Dawley rat liver microsomes assessed as formation of 2-amino-3-((1-carboxy-2-(4-((6-methoxy-1-methyl-1H-benzo[d]imidazol-2-yl)methoxy)phenyl)ethyl)disulfanyl)propanoic acid at 20 uM by radio-HPLC/LC-MS/MS analysis; assay type: ADME
[9] = biological target: T2, UDP-glucuronosyltransferase 2B17 (Homo sapiens, UniProt O75795); assay: Activity of human UGT2B17 expressed in microsomes isolated from baculovirus infected insect cell assessed as enzyme-mediated (2S,3S,4S,5R,6R)-6-((1-carboxy-2-(4-((6-methoxy-1-methyl-1H-benzo[d]imidazol-2-yl)methoxy)phenyl)ethylthio)carbonylamino)-3,4,5-trihydroxytetrahydro-2H-pyran-2-carboxylic acid formation at 20 uM after 4 hrs by radio-HPLC/LC-MS/MS analysis in presence of UDPGA; assay type: ADME
T2 sequence (O75795 whole entry): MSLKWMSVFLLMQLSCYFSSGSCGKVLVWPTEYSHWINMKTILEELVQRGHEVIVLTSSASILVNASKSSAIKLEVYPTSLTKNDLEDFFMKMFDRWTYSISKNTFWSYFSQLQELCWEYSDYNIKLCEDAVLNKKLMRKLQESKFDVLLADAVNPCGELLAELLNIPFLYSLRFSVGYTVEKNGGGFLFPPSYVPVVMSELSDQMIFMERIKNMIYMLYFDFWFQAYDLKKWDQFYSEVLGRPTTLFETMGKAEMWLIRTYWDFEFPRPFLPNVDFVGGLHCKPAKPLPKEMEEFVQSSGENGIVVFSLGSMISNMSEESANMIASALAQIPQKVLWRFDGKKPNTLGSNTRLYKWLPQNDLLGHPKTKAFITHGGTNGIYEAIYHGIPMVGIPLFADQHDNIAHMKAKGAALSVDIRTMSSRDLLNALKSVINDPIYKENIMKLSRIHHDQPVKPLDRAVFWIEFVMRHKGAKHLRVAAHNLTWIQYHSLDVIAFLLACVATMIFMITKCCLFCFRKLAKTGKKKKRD

[10] = biological target: T3, UDP-glucuronosyltransferase 1A8 (Homo sapiens, UniProt Q9HAW9); assay: Activity of human UGT1A8 expressed in microsomes isolated from baculovirus infected insect cell assessed as enzyme-mediated (2S,3S,4S,5R,6R)-3,4,5-trihydroxy-6-(5-(4-((6-methoxy-1-methyl-1H-benzo[d]imidazol-2-yl)methoxy)benzyl)-2,4-dioxothiazolidin-3-yl)tetrahydro-2H-pyran-2-carboxylic acid formation at 20 uM after 4 hrs by radio-HPLC/LC-MS/MS analysis in presence of UDPGA; assay type: ADME
T3 sequence (Q9HAW9 whole entry): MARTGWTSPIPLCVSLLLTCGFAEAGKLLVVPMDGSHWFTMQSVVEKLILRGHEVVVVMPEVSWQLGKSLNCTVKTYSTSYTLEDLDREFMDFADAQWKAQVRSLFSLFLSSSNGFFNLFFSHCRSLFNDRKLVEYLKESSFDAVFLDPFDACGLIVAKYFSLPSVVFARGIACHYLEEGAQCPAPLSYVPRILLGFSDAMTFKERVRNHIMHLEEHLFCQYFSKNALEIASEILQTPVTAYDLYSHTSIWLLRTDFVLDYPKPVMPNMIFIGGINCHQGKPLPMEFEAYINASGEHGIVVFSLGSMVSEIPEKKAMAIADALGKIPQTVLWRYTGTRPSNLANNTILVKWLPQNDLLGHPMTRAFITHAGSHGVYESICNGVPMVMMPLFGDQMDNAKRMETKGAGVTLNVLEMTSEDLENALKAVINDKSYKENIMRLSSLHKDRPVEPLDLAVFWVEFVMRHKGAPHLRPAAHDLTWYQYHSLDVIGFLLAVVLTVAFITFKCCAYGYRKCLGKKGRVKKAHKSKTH

[11] = Drug metabolism in human hepatocytes assessed as formation of 5-(4-((6-methoxy-1H-benzo[d]imidazol-2-yl)methoxy)benzyl)thiazolidine-2,4-dione at 30 uM after 3 hrs by radio-HPLC/LC-MS/MS analysis in presence of NADPH-generating system and NADPH-generating system/SAM; assay type: ADME, cell-based, Hepatocyte

Drug metabolism [1]: metabolite_detected
Drug metabolism [2]: metabolite_detected
Drug metabolism [3]: metabolite_not_detected
Drug metabolism [4]: metabolite_detected
Drug metabolism [5]: metabolite_detected
Drug metabolism [6]: metabolite_detected
Drug metabolism [7]: metabolite_detected
Drug metabolism [8]: metabolite_not_detected
Drug metabolism [9]: metabolite_not_detected
Drug metabolism [10]: metabolite_not_detected
Drug metabolism [11]: metabolite_detected
SMILES: COc1ccc2nc(COc3ccc(C[14CH]4SC(=O)NC4=O)cc3)n(C)c2c1.Cl (racemic)
